In ChEMBL document CHEMBL4342528, “Discovery of a First-in-Class Protein Arginine Methyltransferase 6 (PRMT6) Covalent Inhibitor” (J Med Chem, 2020):
Activity calls are given as the source filed them. No cut-off for these calls is given here.

Experiments:
[1] = Inhibition of type 1 PRMT (unknown origin); set-up: species or system Homo sapiens
[2] = target: T1, Protein arginine N-methyltransferase 6 (Homo sapiens, UniProt Q96LA8); test: Inhibition of Flag-tagged PRMT6 (unknown origin) expressed in HEK293 cells at 2 uM incubated for 20 hrs assessed as reduction in H3R2me2a levels; assay type: cell-based
Target sequence in this assay (Q96LA8 whole entry, looked up): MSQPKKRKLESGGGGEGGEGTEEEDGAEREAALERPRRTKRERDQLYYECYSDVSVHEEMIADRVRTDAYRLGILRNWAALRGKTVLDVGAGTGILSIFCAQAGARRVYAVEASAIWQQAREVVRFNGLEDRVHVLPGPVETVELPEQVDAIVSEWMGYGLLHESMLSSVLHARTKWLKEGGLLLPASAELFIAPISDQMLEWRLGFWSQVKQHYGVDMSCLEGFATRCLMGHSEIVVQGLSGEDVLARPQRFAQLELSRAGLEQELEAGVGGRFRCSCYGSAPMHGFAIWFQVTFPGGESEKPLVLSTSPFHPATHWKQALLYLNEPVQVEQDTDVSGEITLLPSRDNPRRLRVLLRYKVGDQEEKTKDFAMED

[3] = target: T1, Protein arginine N-methyltransferase 6; test: Inhibition of human PRMT6 using [3H]SAM as donor and [3H]methylated biotin-labeled peptide as substrate by scintillation proximity assay; settings: read-out: IC50
In short: (§1)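 Compound titrated into the reaction; 1 h enzyme–compound preincubation stated for PRMT6. Methylated peptide captured on streptavidin/scintillant-coated plates and counted (cpm). IC50 from concentration–response, triplicate, mean ± SD.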
Target sequence in this assay (Q96LA8 whole entry): as the sequence (Q96LA8 whole entry, looked up) above

[4] = target: T1, Protein arginine N-methyltransferase 6; test: Inhibition of PRMT6 (unknown origin) assessed as reduction in incorporation of [3H]-labeled methyl group into biotinylated substrate using [3H-SAM] at 10 uM incubated for 1 hr by scintillation proximity assay
In short: (§2)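 Panel of 33 methyltransferases (22 PKMTs, 3 DNMTs, 8 PRMTs), each tested at 10 and 50 μM compound. Activity was read as ³H-methyl transfer from ³H-SAM in a radiometric assay done as previously described.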
Target sequence in this assay (Q96LA8 whole entry, looked up): as above

[5] = target: T1, Protein arginine N-methyltransferase 6; test: Covalent binding affinity to human PRMT6 assessed as covalent adduct. formation at 300 uM pre-incubated for 1 hr by mass spectrometry
In short: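 PRMT protein at 15 μM was incubated 1 h at room temperature with a 20-fold molar excess of inhibitor (300 μM). The reaction was quenched with 0.1% aqueous TFA, separated by HPLC (5–95% acetonitrile in water) and analysed by ESI time-of-flight LC/MS for protein–ligand adduct mass.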
Target sequence in this assay (Q96LA8 whole entry, looked up): as above

[6] = target: T2, Protein arginine N-methyltransferase 3 (Homo sapiens, UniProt O60678); test: Inhibition of human PRMT3 using [3H]SAM as donor and [3H]methylated biotin-labeled peptide as substrate by scintillation proximity assay; in short: as §1
Target sequence in this assay (O60678 whole entry): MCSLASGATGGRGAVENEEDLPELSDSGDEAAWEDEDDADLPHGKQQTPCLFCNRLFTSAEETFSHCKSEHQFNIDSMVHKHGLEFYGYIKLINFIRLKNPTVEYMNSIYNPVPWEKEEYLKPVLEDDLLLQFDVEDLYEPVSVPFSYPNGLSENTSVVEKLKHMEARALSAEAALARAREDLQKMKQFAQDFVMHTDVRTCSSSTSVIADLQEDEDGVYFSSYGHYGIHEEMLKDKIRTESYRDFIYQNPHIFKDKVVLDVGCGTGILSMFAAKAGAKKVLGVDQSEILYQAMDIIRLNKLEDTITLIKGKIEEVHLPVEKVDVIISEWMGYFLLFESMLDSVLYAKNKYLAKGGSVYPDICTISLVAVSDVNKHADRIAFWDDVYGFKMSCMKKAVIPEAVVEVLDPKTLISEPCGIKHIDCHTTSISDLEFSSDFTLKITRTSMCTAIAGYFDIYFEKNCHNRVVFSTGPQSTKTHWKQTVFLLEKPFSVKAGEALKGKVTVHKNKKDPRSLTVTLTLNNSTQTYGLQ

[7] = target: T3, Histone-arginine methyltransferase CARM1 (Homo sapiens, UniProt Q86X55); test: Inhibition of human PRMT4 using [3H]SAM as donor and [3H]methylated biotin-labeled peptide as substrate by scintillation proximity assay; in short: as §1
T3 sequence (Q86X55 whole entry): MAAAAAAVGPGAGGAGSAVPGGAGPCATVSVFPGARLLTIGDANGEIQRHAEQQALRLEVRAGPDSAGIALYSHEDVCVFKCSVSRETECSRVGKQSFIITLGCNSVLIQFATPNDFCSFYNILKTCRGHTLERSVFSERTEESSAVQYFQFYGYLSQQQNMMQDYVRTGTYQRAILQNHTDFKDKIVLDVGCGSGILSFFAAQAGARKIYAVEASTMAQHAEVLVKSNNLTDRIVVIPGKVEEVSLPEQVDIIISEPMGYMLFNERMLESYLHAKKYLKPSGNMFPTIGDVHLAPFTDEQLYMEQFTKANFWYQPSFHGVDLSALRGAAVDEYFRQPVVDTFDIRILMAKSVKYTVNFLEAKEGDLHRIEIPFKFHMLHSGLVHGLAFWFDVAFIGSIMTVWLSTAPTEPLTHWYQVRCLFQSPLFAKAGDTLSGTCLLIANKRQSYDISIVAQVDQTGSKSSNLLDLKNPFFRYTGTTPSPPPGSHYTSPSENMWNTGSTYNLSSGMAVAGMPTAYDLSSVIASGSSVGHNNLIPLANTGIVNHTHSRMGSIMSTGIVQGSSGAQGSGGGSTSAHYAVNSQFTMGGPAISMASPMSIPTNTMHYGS

[8] = target: T4, Protein arginine N-methyltransferase 8 (Homo sapiens, UniProt Q9NR22); test: Inhibition of human PRMT8 using [3H]SAM as donor and [3H]methylated biotin-labeled peptide as substrate by scintillation proximity assay
In short: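 Radiometric SPA: ³H-methyl transfer from ³H-SAM to biotin-labeled peptide, captured on streptavidin/scintillant-coated plate, counts per minute read; substrate and cofactor each at their Km for the enzyme; compound titrated; IC50 from triplicate determinations, mean ± SD.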
Target sequence in this assay (Q9NR22 whole entry): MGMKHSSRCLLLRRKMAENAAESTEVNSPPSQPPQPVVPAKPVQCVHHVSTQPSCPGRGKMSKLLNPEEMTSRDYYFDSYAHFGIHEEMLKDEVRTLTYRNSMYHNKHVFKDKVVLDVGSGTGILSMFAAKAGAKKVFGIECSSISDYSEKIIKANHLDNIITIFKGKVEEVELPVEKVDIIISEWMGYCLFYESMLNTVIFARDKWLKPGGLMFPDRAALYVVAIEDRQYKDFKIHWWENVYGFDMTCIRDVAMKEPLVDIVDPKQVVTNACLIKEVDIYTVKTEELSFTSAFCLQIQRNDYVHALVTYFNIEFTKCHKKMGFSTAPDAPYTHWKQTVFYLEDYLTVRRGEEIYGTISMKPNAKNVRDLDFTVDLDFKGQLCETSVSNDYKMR

[9] = target: T1, Protein arginine N-methyltransferase 6; test: Inhibition of Flag-tagged PRMT6 (unknown origin) expressed in HEK293 cells at 0.1 to 10 uM incubated for 20 hrs assessed as reduction in H3R2me2a levels; assay type: cell-based
Target sequence in this assay (Q96LA8 whole entry, looked up): as the sequence (Q96LA8 whole entry, looked up) above

[10] = target: T2, Protein arginine N-methyltransferase 3; test: Inhibition of PRMT3 (unknown origin) expressed in HEK293T cells were co-transfected with GFP-tagged histone H4 peptide assessed as reduction in H4R3 arginine asymmetric dimethylation at 2.2 to 20 uM incubated for 20 hrs; assay type: cell-based
Target sequence in this assay (O60678 2-531 limits assumed): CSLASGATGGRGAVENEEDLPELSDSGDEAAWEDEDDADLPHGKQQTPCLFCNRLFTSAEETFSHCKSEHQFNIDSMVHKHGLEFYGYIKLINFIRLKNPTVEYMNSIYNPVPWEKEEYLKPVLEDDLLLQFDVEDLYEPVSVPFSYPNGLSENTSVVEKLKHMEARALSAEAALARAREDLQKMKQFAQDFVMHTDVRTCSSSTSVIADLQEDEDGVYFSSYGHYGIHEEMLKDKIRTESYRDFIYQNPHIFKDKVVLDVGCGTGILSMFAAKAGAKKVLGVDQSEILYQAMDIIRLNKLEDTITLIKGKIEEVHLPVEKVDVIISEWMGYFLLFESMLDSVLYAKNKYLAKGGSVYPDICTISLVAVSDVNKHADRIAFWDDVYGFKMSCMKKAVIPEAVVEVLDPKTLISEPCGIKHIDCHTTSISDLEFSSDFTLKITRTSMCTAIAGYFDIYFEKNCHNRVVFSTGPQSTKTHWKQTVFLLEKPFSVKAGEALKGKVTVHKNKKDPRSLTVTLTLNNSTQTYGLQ

[11] = target: T5, Histone-arginine methyltransferase CARM1 (Homo sapiens) (UniProt Q86X55); test: Inhibition of PRMT4 in human MCF7 cells assessed as reduction in BAF155 asymmetric dimethylation at 2.2 to 20 uM incubated for 2 days; assay type: cell-based
T5 sequence (whole entry): T3 sequence (Q86X55 whole entry)

[12] = tested on: MCF7; test: Toxicity in human MCF7 cells assessed as reduction in cell viability up to 20 uM incubated for 3 days by CCK8 assay; assay type: cell-based; settings: mcf7, 72 h
In short: (§3)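 Cells seeded 1×10^4 per well in triplicate, treated after 24 h with serial dilutions from 20 μM for 3 days; CCK-8 (WST-8) added, 4 h at 37 °C, absorbance at 450 nm; mean ± SD of three replicate experiments.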

[13] = tested on: PNT2; test: Toxicity in human PNT2 cells assessed as reduction in cell viability up to 20 uM incubated for 3 days by CCK8 assay; assay type: cell-based; settings: pnt2, 72 h; in short: as §3
[14] = tested on: HEK-293T; test: Toxicity in HEK293T cells assessed as reduction in cell viability up to 20 uM incubated for 3 days by CCK8 assay; assay type: cell-based; settings: human, 72 h; in short: as §3
[15] = target: T1, Protein arginine N-methyltransferase 6; test: Inhibition of PRMT6 (unknown origin) assessed as reduction in incorporation of [3H]-labeled methyl group into biotinylated substrate using [3H-SAM] at 50 uM incubated for 1 hr by scintillation proximity assay relative to control; in short: as §2
Target sequence in this assay (Q96LA8 whole entry, looked up): as the sequence (Q96LA8 whole entry, looked up) above

[16] = target: T1, Protein arginine N-methyltransferase 6; test: Time dependent inhibition of human PRMT6 pre-incubated for 1 to 30 mins using [3H]SAM as donor and [3H]methylated biotin-labeled peptide as substrate by scintillation proximity assay
Target sequence in this assay (Q96LA8 whole entry, looked up): as above

[17] = target: T1, Protein arginine N-methyltransferase 6; test: […] inhibition of human PRMT6 pre-incubated for 1 to 30 mins using [3H]SAM as donor and [3H]methylated biotin-labeled peptide as substrate by scintillation proximity assay
[18] = target: T6, Protein arginine N-methyltransferase 1 (Homo sapiens, UniProt Q99873); test: Inhibition of human PRMT1 using [3H]SAM as donor and [3H]methylated biotin-labeled peptide as substrate by scintillation proximity assay
Target sequence in this assay (Q99873 whole entry): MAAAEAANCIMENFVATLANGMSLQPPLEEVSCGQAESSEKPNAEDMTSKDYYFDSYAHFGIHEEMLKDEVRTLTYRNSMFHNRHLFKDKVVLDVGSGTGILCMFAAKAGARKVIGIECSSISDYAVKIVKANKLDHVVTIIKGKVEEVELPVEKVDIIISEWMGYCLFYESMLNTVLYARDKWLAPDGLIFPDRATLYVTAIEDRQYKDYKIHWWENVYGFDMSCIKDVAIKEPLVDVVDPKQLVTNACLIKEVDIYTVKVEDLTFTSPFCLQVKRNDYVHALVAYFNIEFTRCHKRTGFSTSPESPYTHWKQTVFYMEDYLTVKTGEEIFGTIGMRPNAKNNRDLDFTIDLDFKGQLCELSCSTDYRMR

[19] = target: T6, Protein arginine N-methyltransferase 1; test: Inhibition of PRMT1 in human MCF7 cells assessed as reduction in H4R3me2a levels incubated for 2 days by fluorescence based assay; assay type: cell-based
In short: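 MCF7 cells with endogenous PRMT1 were treated with compound for 2 days, with MS023 (1 μM) as positive control. The H4R3me2a fluorescence signal was normalized to H4 and fitted nonlinearly to give IC50.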

[20] = target: T2, Protein arginine N-methyltransferase 3; test: Inhibition of PRMT3 (unknown origin) expressed in HEK293T cells were co-transfected with GFP-tagged histone H4 peptide assessed as reduction in H4R3 arginine asymmetric dimethylation at 0.2 to 20 uM incubated for 20 hrs; assay type: cell-based
Target sequence in this assay (O60678 2-531 limits assumed): as the sequence (O60678 2-531 limits assumed) above

[21] = target: T5, Histone-arginine methyltransferase CARM1 (Homo sapiens); test: Inhibition of PRMT4 in human MCF7 cells assessed as reduction in BAF155 asymmetric dimethylation at 0.2 to 20 uM incubated for 2 days; assay type: cell-based
[22] = target: T2, Protein arginine N-methyltransferase 3; test: Inhibition of PRMT3 (unknown origin) assessed as reduction in incorporation of [3H]-labeled methyl group into biotinylated substrate using [3H-SAM] at 10 uM incubated for 1 hr by scintillation proximity assay; in short: as §2
Target sequence in this assay (O60678 2-531 limits assumed): as above

[23] = target: T5, Histone-arginine methyltransferase CARM1 (Homo sapiens); test: Inhibition of PRMT4 (unknown origin) assessed as reduction in incorporation of [3H]-labeled methyl group into biotinylated substrate using [3H-SAM] at 10 uM incubated for 1 hr by scintillation proximity assay; in short: as §2
[24] = target: T4, Protein arginine N-methyltransferase 8; test: Inhibition of PRMT8 (unknown origin) assessed as reduction in incorporation of [3H]-labeled methyl group into biotinylated substrate using [3H-SAM] at 10 uM incubated for 1 hr by scintillation proximity assay; in short: as §2
Target sequence in this assay (Q9NR22 2-394 limits assumed): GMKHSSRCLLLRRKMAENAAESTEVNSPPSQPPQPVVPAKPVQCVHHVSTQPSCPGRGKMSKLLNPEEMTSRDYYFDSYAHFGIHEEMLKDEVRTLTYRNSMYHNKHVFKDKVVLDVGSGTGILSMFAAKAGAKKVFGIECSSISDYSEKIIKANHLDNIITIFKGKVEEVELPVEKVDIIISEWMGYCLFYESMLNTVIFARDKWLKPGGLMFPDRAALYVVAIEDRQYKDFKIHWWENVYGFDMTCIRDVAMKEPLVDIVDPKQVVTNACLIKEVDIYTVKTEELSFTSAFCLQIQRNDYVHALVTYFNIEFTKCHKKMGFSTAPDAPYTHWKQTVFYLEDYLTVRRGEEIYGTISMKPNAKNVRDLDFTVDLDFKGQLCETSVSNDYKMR

[25] = target: T2, Protein arginine N-methyltransferase 3; test: Inhibition of PRMT3 (unknown origin) assessed as reduction in incorporation of [3H]-labeled methyl group into biotinylated substrate using [3H-SAM] at 50 uM incubated for 1 hr by scintillation proximity assay relative to control; in short: as §2
Target sequence in this assay (O60678 2-531 limits assumed): as the sequence (O60678 2-531 limits assumed) above

[26] = target: T5, Histone-arginine methyltransferase CARM1 (Homo sapiens); test: Inhibition of PRMT4 (unknown origin) assessed as reduction in incorporation of [3H]-labeled methyl group into biotinylated substrate using [3H-SAM] at 50 uM incubated for 1 hr by scintillation proximity assay relative to control; in short: as §2
[27] = target: T4, Protein arginine N-methyltransferase 8; test: Inhibition of PRMT8 (unknown origin) assessed as reduction in incorporation of [3H]-labeled methyl group into biotinylated substrate using [3H-SAM] at 50 uM incubated for 1 hr by scintillation proximity assay relative to control; in short: as §2
Target sequence in this assay (Q9NR22 2-394 limits assumed): as the sequence (Q9NR22 2-394 limits assumed) above

[28] = target: T5, Histone-arginine methyltransferase CARM1 (Homo sapiens); test: Inhibition of PRMT4 in human MCF7 cells assessed as reduction in BAF155 asymmetric dimethylation at 2 uM incubated for 2 days; assay type: cell-based

CC(C)Oc1ccc(-c2c[nH]cc2CN(C)CCN)cc1
IC50 [1]: 0.004 to 0.119 µM
inhibition [2]: Active

C=CC(=O)Nc1cccc(-c2c[nH]cc2CN(C)CCO)c1
IC50 [3]: 9.8 µM
inhibition [4]: 50%
Activity [5]: inactive
IC50 [6]: > 200 µM
IC50 [7]: 51 µM
IC50 [8]: 23 µM
inhibition [9]: inactive
inhibition [10]: inactive
inhibition [11]: inactive
Activity [12]: Non-Toxic
Activity [13]: Non-Toxic
Activity [14]: Non-Toxic
inhibition [15]: 80%

CCC(=O)Nc1cccc(-c2c[nH]cc2CN(C)CCN)c1
IC50 [3]: 0.028 µM
inhibition [4]: > 40%
TDI [16]: inactive
inhibition [17]: Active
Activity [5]: inactive
IC50 [18]: 0.17 µM
IC50 [6]: 15 µM
IC50 [7]: 2 µM
IC50 [8]: 0.13 µM
inhibition [9]: Active
IC50 [19]: 6.7 µM
inhibition [19]: Dose-dependent effect
inhibition [20]: inactive
inhibition [21]: inactive
Activity [12]: Non-Toxic
Activity [13]: Non-Toxic
Activity [14]: Non-Toxic
inhibition [22]: > 40%
inhibition [23]: > 40%
inhibition [24]: > 40%
inhibition [25]: > 80%
inhibition [26]: > 80%
inhibition [15]: > 80%
inhibition [27]: > 80%

CNCCN1CCC(c2cc(CN(C)C(=O)c3cccc(Oc4ccccc4)c3)ccn2)CC1
inhibition [28]: Active
